Laboratory results as given in ChEMBL document CHEMBL4406835, “Discovery of dual-acting opioid ligand and TRPV1 antagonists as novel therapeutic agents for pain” (Eur J Med Chem, 2019).
Activity calls are given as the source filed them. No cut-off for these calls is given here.

What was measured:
[1] = target: T1, Transient receptor potential cation channel subfamily V member 1 (Homo sapiens, UniProt Q8NER1); assay: Displacement of [3H]RTX from recombinant human TRPV1 expressed in CHO cells incubated for 60 mins by liquid scintillation counter; type: cell-based
Summary of the method: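 Pellets from human TRPV1 CHO cells (Tet-Off, induced 48 h) in DPBS with Ca2+/Mg2+ and BSA 0.25 mg/mL. Incubated with [3H]RTX 100 pM and varied competitor, 60 min at 37 °C. Nonspecific binding defined with unlabelled RTX 100 nM. Chilled, glycoprotein added, membranes pelleted by centrifugation, scintillation counted. Ki from Hill equation fit. Mean of ≥3 experiments.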

[2] = target: T1, Transient receptor potential cation channel subfamily V member 1; assay: Agonist activity at recombinant human TRPV1 expressed in CHO cells assessed as increase in calcium uptake incubated for 5 mins in presence of 45Ca2+ and capsaicin by liquid scintillation counter; type: cell-based
Mu-type opioid receptor = Mu-type opioid receptor (Homo sapiens, UniProt P35372); assay: Displacement of [3H]-DAMGO from full length human MOR expressed in chem5 cells incubated for 60 mins by liquid scintillation counter; type: cell-based
[3] = target: T1, Transient receptor potential cation channel subfamily V member 1; assay: Antagonist activity at recombinant human TRPV1 expressed in CHO cells assessed as as inhibition of capsaicin-induced calcium uptake incubated for 5 mins in presence of 45Ca2+ by liquid scintillation counter; type: cell-based
Summary of the method: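 CHO cells stably expressing human TRPV1 (Tet-Off) induced 48 h in tetracycline-free medium. Uptake run in DMEM with BSA 0.25 mg/mL and 45Ca2+ 37 kBq/mL, with capsaicin 30 nM plus increasing test concentrations, 5 min at 37 °C. Cells washed, lysed in RIPA, counted. Four wells per point, Hill fit. ID50 converted to Ki by Cheng-Prusoff. Mean of ≥3 experiments.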

Mus musculus [4] = assay: Antinociceptive activity in ip dosed ICR mouse assessed as reduction in pain response of paw licking and biting pretreated for 30 mins followed by formalin treatment and measures after 0 to 5 mins by formalin test; type: functional
Summary of the method: (§1)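 Male ICR mice, 20-25 g, 6-8 per group. Compound i.p. 30 min before 20 μL of 2% formalin in 0.9% saline into dorsal right hindpaw. Licking and biting time summed per 5 min block over 30 min. Early phase 0-5 min, late phase 20-30 min. ED50 derived from dose-response.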

Mus musculus [5] = assay: Antinociceptive activity in ip dosed ICR mouse assessed as reduction in pain response of paw licking and biting pretreated for 30 mins followed by formalin treatment and measures after 20 to 30 mins by formalin test; type: functional; summary of the method: as §1
Mus musculus [6] = assay: Antinociceptive activity in ICR mouse assessed as reduction of pain behaviour at 40 mg/kg, ip pretreated for 30 mins followed by formalin treatment and measured after 20 to 30 mins by formalin test; type: functional, organism-based
Summary of the method: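 Male ICR mice, 20-25 g, in groups of 6-8. Compound given i.p. 30 min before 20 μL of 2% formalin in 0.9% saline injected into the dorsal right hindpaw. Licking and biting time is summed in 5-min blocks over 30 min. Late phase is 20-30 min after injection.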

Mus musculus [7] = assay: Antinociceptive activity in ip dosed ICR mouse assessed as reduction in capsaicin-induced paw licking pretreated for 30 mins followed by capsaicin treatment and measured for 5 mins; type: functional, organism-based
Summary of the method: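 Male ICR mice, 20-25 g, in groups of 3-4. Compound or vehicle given i.p. 30 min before intraplantar capsaicin (3 μg/paw in 10 μl) into the right hind paw. Time spent licking the injected paw is recorded over 5 min. Results are given as mean ± SEM and compared with vehicle.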

Mus musculus [8] = assay: Antinociceptive activity in ICR mouse assessed as reduction in capsaicin-induced paw licking at 20 mg/kg, ip pretreated for 30 mins followed by capsaicin treatment and measured for 5 mins relative to control; type: functional
Summary of the method: (§2)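 Male ICR mice, 20-25 g, 3-4 per group. Pretreated i.p. with compound or vehicle 30 min before intraplantar capsaicin 3 μg/paw in 10 μL into right hind paw. Licking time recorded for 5 min and expressed as % inhibition versus vehicle. Mean ± SEM.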

Mus musculus [9] = assay: Antinociceptive activity in ICR mouse assessed as reduction in capsaicin-induced paw licking at 40 mg/kg, ip pretreated for 30 mins followed by capsaicin treatment and measured for 5 mins relative to control; type: functional; summary of the method: as §2
Mus musculus [10] = assay: Antinociceptive activity in ICR mouse assessed as reduction in paw licking time at 30 mg/kg, ip pretreated for 30 mins followed by formalin treatment and measures after 0 to 5 mins by formalin test relative to control; type: functional
Summary of the method: (§3)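 Male ICR mice, 20-25 g. Compound i.p. 30 min before 20 μL of 2% formalin in 0.9% saline into dorsal right hindpaw. Licking time scored at 0-5 min (early) and 20-30 min (late) and expressed as % decrease versus vehicle. n = 3-4, mean ± SEM.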

Mus musculus [11] = assay: Antinociceptive activity in ICR mouse assessed as reduction in paw licking time at 30 mg/kg, ip pretreated for 30 mins followed by formalin treatment and measures after 20 to 30 mins by formalin test relative to control; type: functional; summary of the method: as §3
Mus musculus [12] = assay: (§4) Antinociceptive activity in ICR mouse assessed as reduction in paw licking time at 30 mg/kg, ip pretreated with 10 mg/kg, ip mu opioid receptor antagonist, naloxone 15 mins prior to compound treatment and 30 mins later treated with formalin and measured after 0 to 5 mins by formalin test relative to control; type: functional
Summary of the method: (§5)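 Male ICR mice, 20-25 g, 3-4 per group. Naloxone 10 mg/kg i.p. given 15 min before test article or vehicle i.p. Formalin paw test 30 min later: 20 μL of 2% formalin into right hindpaw. Licking scored at 0-5 min and 20-30 min and compared with vehicle. Mean ± SEM.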

Mus musculus [13] = assay: as §4, with “after 20” for “after 0”, “to 30” for “to 5”; type: functional; summary of the method: as §5

Mu-type opioid receptor, sequence (P35372 whole entry): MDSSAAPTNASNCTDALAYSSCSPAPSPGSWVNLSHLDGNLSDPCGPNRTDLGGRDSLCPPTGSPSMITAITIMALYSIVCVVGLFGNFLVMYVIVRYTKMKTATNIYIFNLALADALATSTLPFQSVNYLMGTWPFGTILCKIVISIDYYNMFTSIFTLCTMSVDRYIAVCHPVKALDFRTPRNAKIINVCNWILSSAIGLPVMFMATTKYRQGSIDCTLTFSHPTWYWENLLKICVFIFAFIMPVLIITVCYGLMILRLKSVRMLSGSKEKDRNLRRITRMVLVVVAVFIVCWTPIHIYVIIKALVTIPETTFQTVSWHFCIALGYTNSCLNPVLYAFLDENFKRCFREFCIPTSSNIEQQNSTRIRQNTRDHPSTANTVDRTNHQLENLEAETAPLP
T1 sequence (Q8NER1 whole entry): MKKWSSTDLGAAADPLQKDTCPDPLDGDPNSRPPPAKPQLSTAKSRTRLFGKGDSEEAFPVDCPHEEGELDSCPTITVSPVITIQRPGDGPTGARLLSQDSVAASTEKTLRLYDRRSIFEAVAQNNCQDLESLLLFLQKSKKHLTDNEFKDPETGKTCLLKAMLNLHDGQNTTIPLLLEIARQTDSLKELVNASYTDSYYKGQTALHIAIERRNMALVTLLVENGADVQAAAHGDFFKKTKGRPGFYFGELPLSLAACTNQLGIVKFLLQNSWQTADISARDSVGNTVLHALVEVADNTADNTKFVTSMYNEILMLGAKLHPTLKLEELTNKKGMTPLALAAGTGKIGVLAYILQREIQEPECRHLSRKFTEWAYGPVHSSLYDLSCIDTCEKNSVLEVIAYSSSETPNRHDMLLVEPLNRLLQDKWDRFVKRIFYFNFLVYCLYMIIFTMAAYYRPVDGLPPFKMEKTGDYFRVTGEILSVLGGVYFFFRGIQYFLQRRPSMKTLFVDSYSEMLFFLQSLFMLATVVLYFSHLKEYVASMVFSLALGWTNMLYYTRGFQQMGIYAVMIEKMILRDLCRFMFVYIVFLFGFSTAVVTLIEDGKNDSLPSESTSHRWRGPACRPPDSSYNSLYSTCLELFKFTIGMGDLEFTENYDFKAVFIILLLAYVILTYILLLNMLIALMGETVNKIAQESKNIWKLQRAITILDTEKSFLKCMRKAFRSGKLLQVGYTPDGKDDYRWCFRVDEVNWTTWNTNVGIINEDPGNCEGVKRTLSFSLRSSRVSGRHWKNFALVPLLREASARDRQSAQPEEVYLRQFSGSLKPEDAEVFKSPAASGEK

Compound | Ki [1] [nM] | EC50 ([2]; cho) | Ki (Mu-type opioid receptor) [nM] | further results
CC1CCN(c2nc(C(F)(F)F)ccc2CNC(=O)[C@@H](C)c2ccc(NS(C)(=O)=O)c(F)c2)CC1 (racemic) | 7.9 | Not Active | – | –
CN(C)C1(Cc2ccccc2)CCN(c2cc(C(F)(F)F)ccc2CNC(=O)Nc2ccc3cnccc3c2)CC1 | 62 | Not Active | 17 | –
CN(C)C1(Cc2ccccc2)CCN(c2cc(C(F)(F)F)ccc2CNC(=O)Nc2cccc3c2CC(O)CC3)CC1 (configuration not stated) | 0.95 | Not Active | 261 | –
CN(C)C1(Cc2ccccc2)CCN(c2cc(C(F)(F)F)ccc2CNC(=O)Nc2ccc3c(c2)OCC3)CC1 | 41.4 | Not Active | 225 | –
CN(C)C1(Cc2ccccc2)CCN(c2cc(C(F)(F)F)ccc2CNC(=O)NCc2ccc(NS(C)(=O)=O)c(F)c2)CC1 | 266 | Not Active | 76.2 | –
CN(C)C1(Cc2ccccc2)CCN(c2cc(C(F)(F)F)ccc2CNC(=O)Nc2cccc3[nH]c(=O)ccc23)CC1 | 1.67 | Not Active | 240 | –
CN(C)C1(Cc2ccccc2)CCN(c2cc(C(F)(F)F)ccc2CNC(=O)Nc2cccc3ccc(O)cc23)CC1 | 0.46 | Not Active | 137 | –
CN(C)C1(Cc2ccccc2)CCN(c2cc(C(F)(F)F)ccc2CNC(=O)Nc2ccc3ccncc3c2)CC1 | 7.33 | Not Active | 177 | –
CN(C)C1(Cc2ccccc2)CCN(c2cc(C(F)(F)F)ccc2CNC(=O)Nc2ccc(CNS(N)(=O)=O)c(F)c2)CC1 | 15.3 | Not Active | 72.4 | –
CC(C(=O)NCc1ccc(C(F)(F)F)cc1N1CCC(Cc2ccccc2)(N(C)C)CC1)c1ccc(NS(C)(=O)=O)c(F)c1 (configuration not stated) | 3.79 | Not Active | 428 | –
CN(C)C1(Cc2ccccc2)CCN(c2cc(C(F)(F)F)ccc2CNC(=O)Nc2ccc(NS(C)(=O)=O)c(F)c2)CC1 | 1160 | Not Active | 368 | inhibition [3]: Active
CN(C)C1(Cc2ccccc2)CCN(c2cc(C(F)(F)F)ccc2CNC(=O)Nc2cccc3ncccc23)CC1 | 10.8 | Not Active | 29 | Activity (Mus musculus [4]): Dose-dependent effect; ED50 (Mus musculus [4]): 23.9 mg/kg; Activity (Mus musculus [5]): Dose-dependent effect; ED50 (Mus musculus [5]): 10.5 mg/kg; inhibition (Mus musculus [6]): Active; inhibition (Mus musculus [7]): Dose-dependent effect; inhibition in vivo at 20 mg/kg (Mus musculus [8]): 64.8%; inhibition in vivo at 40 mg/kg (Mus musculus [9]): 89.6%; inhibition in vivo at 30 mg/kg (Mus musculus [10]): 52.5%; inhibition in vivo at 30 mg/kg (Mus musculus [11]): 90.2%; inhibition (INH) (Mus musculus [12]): 5.7%; inhibition (INH) (Mus musculus [13]): 47.9%
CN(C)C1(Cc2ccccc2)CCN(c2cc(C(F)(F)F)ccc2CNC(=O)Nc2cccc3cnccc23)CC1 | 0.67 | Not Active | 507 | –
CN(C)C1(Cc2ccccc2)CCN(c2cc(C(F)(F)F)ccc2CNC(=O)Nc2ccc(CNS(C)(=O)=O)c(F)c2)CC1 | 16.4 | Not Active | 322 | –
CN(C)C1(Cc2ccccc2)CCN(c2cc(C(F)(F)F)ccc2CNC(=O)Nc2cccc3ccncc23)CC1 | 12.3 | Not Active | 205 | –
CN(C)C1(Cc2ccccc2)CCN(c2cc(C(F)(F)F)ccc2CNC(=O)Nc2ccc3cccnc3c2)CC1 | 14.1 | Not Active | 166 | –
CN(C)C1(Cc2ccccc2)CCN(c2cc(C(F)(F)F)ccc2CNC(=O)Nc2cccc3c(=O)[nH]ccc23)CC1 | 111 | – | 105 | EC50 ([2]; read-out: EC50): 43.7 nM; Ki [3]: Not Active
CN(C)C1(Cc2ccccc2)CCN(c2cc(C(F)(F)F)ccc2CNC(=O)Nc2ccc(CO)c(F)c2)CC1 | 27.9 | Not Active | 240 | –
